Test results published in publication PMC9199482 (Surgical Endoscopy, 2022).
Where two headings read alike, the source gives them in different places. Each block holds one compound with its values, some of them ahead of it.

What was measured:
[1] = test system: patients with right colon cancer; experiment: ICG fluorescence lymphography in robotic right hemicolectomy; assay type: in vivo, human; conditions: 9 patients
How it was run: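 Right colon cancer patients had robotic right hemicolectomy with complete mesocolic excision, in two arms of 9. One arm received intraoperative submucosal ICG injection, and fluorescence guided the lymphadenectomy. The comparison arm had standard technique without ICG. ICG-related complications were recorded, with histological nodal staging afterwards.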

[2] = test system: patients scheduled for laparoscopic cholecystectomy; experiment: Near-infrared fluorescence cholangiography at a very low dose of ICG; assay type: in vivo, human; conditions: n = 44
How it was run: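 Prospective study of patients scheduled for laparoscopic cholecystectomy. Each received 0.25 mg ICG intravenously after anaesthetic induction, then NIR fluorescence cholangiography in endoscope overlay mode. Visualisation of the cystic duct, common bile duct and their junction was recorded before and after Calot's triangle dissection. Also recorded: hepatic hyperluminescence, adverse reactions and surgeon satisfaction on a visual analogue scale.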

[3] = test system: patients with symptomatic cholelithiasis or acute cholecystitis; experiment: Direct gallbladder ICG injection during laparoscopic cholecystectomy; assay type: in vivo, human; conditions: 29 patients
How it was run: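 Prospective series of laparoscopic cholecystectomies. ICG was diluted in 10 cc sterile water and injected percutaneously into the gallbladder through a 22G fine needle under direct laparoscopic vision; 2–4 cc was given. Cystic, common bile and common hepatic ducts were recorded as identified or not, first after injection before dissection, then after dissection began.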

[4] = test system: patients with colorectal cancer; assay type: in vivo, human
How it was run: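 Prospective observational study of consecutive patients from 4/2019 undergoing robotic colorectal cancer surgery. The day before surgery, endoscopy delivered 3 mg ICG in 6 ml saline into the peritumoral submucosa as four 1.5 ml injections at the cardinal points. Fluorescence guided any extension of standard lymphadenectomy. Fluorescent extraregional nodes were counted per patient and by resection type.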

adrenal vein = experiment: Intraoperative ICG angiography in laparoscopic adrenal resection; assay type: in vivo, patients
[5] = test system: small bowel of large white pigs; assay type: in vivo, pig; conditions: five pigs, baseline 0.74
[6] = test system: patients undergoing LRYGB; experiment: RCT of intraperitoneal local anesthetic in LRYGB with ERABS protocol; assay type: in vivo, human; conditions: intraperitoneal ropivacaine 0.2% 100 mL; both groups
How it was run: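 Prospective double-blind randomised controlled pilot trial with an a-priori protocol: 120 laparoscopic Roux-en-Y gastric bypass patients under an established ERABS protocol. Patients were randomised to intraperitoneal ropivacaine 0.2% 100 mL or normal saline 100 mL. Adverse events were recorded in both arms.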

[7] = 0.25 mg ICG i.v. after anaesthetic induction
[8] = after ICG injection and before starting the dissection

ICG-related complications [1]: none
Structure (SMILES): CC1(C)C(/C=C/C=C/C=C/C=C2\N(CCCCS(=O)(=O)O)c3ccc4ccccc4c3C2(C)C)=[N+](CCCCS(=O)(=O)[O-])c2ccc3ccccc3c21 [ICG, indocyanine green]
CBD identified by ICG NIRF-C [2, 7]: 100%
CD identified by ICG NIRF-C [2, 7]: 71%
CDBDJ identified by ICG NIRF-C [2, 7]: 84%
bile duct injuries or allergic reactions to ICG ([2]; 0.25 mg ICG i.v.): no bile duct injuries (BDIs) or allergic reactions to ICG
surgeries with surgeon satisfaction of 4/5 or 5/5 (VAS) ([2]; 0.25 mg ICG i.v.): ~90%
cases with common bile duct identified [3, 8]: 18 cases
cases with common hepatic duct identified [3, 8]: 9 cases
cases with common bile duct identified ([3]; after starting the dissection): 27 cases
cases with common hepatic duct identified ([3]; after starting the dissection): 14 cases
cases with cystic duct identified ([3]; after starting the dissection): all cases
patients with ICG-fluorescent lymphnodes observed ([4]; 3 mg ICG in 6 ml saline, peritumoral submucosal, day before surgery, 86/88): 97,7%
patients with fluorescent extraregional lymph nodes ([4]; 34 of 88 patients): 38,6%
ICG-injection related complication ([4]; 88 patients): No ICG-injection related complication occurred
patients with fluorescent extraregional lymph nodes ([4]; anterior rectal resections): 21/33
patients with fluorescent extraregional lymph nodes ([4]; left hemicolectomies): 3/20
mean number of retrieved extraregional fluorescent lymph nodes ([4]; range 1–8): 4
patients with fluorescent extraregional lymph nodes ([4]; right hemicolectomies): 10/31
cases in which ICG confirmed the adrenal vein (adrenal vein; laparoscopic right adrenal resection): 2/3
cases in which ICG helped identify the vessel, after the dissection (adrenal vein; left laparoscopic adrenalectomy): 100%

Structure (SMILES): NC[C@H](O)c1ccc(O)c(O)c1 [norepinephrine]
local capillary lactate (LCL) ([5]; first assessment): 0.82 mmol/L
local capillary lactate (LCL) ([5]; fourth assessment): 0.62 mmol/L
local capillary lactate (LCL) ([5]; second assessment): 0.64 mmol/L
local capillary lactate (LCL) ([5]; third assessment): 0.60 mmol/L

Structure (SMILES): CCCN1CCCC[C@H]1C(=O)Nc1c(C)cccc1C [ropivacaine]
adverse events [6]: no adverse events
